Reference: ChEMBL document CHEMBL3745674, “Inhibitors of HIV-1 attachment: The discovery and structure-activity relationships of tetrahydroisoquinolines as replacements for the piperazine benzamide in the 3-glyoxylyl 6-azaindole pharmacophore” (Bioorg Med Chem Lett, 2016)

Experiments:
[1] = AUC(last) in rat at 5 mg/kg, po; assay type: ADME, organism-based; design: dose 5 mg/kg, time 0 - last, route oral; details: in vivo
Outline: (§1)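 Oral dosing in rat at 5 mg/kg in PEG 400/ethanol (90:10 v/v) vehicle.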

[2] = Cmax in rat at 5 mg/kg, po; assay type: ADME, organism-based; design: dose 5 mg/kg, route oral; details: in vivo; outline: as §1
[3] = Permeability of compound at pH 5.5 by PAMPA; assay type: ADME; details: read-out: permeability
Outline: (§2)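 Passive permeability by PAMPA at pH 7.4 and pH 5.5, reported in nm/s.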

[4] = Permeability of compound at pH 7.4 by PAMPA; assay type: ADME; details: read-out: permeability; outline: as §2
[5] = Volume of distribution at steady state in rat at 1 mg/kg, iv; assay type: ADME, organism-based; details: in vivo, read-out: Vdss
Outline: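 Intravenous dosing in rat at 1 mg/kg. Plasma clearance and volume of distribution were determined.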

Liver [6] = test: Drug level in Aroclor-1254-induced rat liver S9 fraction treated with 1-(4-methoxy-7-(3-methyl-1H-1,2,4-triazol-1-yl)-1H-pyrrolo[2,3-c]pyridin-3-yl)-2-(5-(pyridin-2-yl)-3,4-dihydroisoquinolin-2(1H)-yl)ethane-1,2-dione assessed as compound formation incubated at 37 degC for 4.5 hrs; assay type: ADME, subcellular; details: s9, 4.5 h
Liver [7] = test: Drug metabolism in Aroclor-1254-induced rat liver S9 fraction assessed as 1-(1-hydroxy-5-(pyridin-2-yl)-3,4-dihydroisoquinolin-2(1H)-yl)-2-(4-methoxy-7-(3-methyl-1H-1,2,4-triazol-1-yl)-1H-pyrrolo[2,3-c]pyridin-3-yl)ethane-1,2-dione formation incubated at 37 degC for 4.5 hrs; assay type: ADME, subcellular; details: s9, 4.5 h

AUC(0-t) [1] [µM·h] | Cmax [2] [µM] | Papp [3] [×10⁻⁶ cm/s] | Compound | also measured
52 | 6.4 | – | COc1cnc(-n2cnc(C)n2)c2[nH]cc(C(=O)C(=O)N3CCN(C(=O)c4ccccc4)CC3)c12 | –
– | – | 3.2 | COc1cnc(-c2cc(C(=O)O)[nH]n2)c2[nH]cc(C(=O)C(=O)N3CCc4c(cccc4-c4ccccn4)C3)c12 | –
41 | 10 | 24.4 | COc1cnc(-n2cnc(C)n2)c2[nH]cc(C(=O)C(=O)N3CCc4c(ncnc4-c4ccccn4)C3)c12 | Papp [4]: 29.4 ×10⁻⁶ cm/s; Vd [5]: 0.33 L/kg
– | – | – | COc1cnc(-n2cnc(C)n2)c2[nH]cc(C(=O)C(=O)N3CCc4c(-c5ccccn5)cccc4C3O)c12 (stereo not given) | Drug metabolism (Liver [6]): metabolite_detected
– | – | – | COc1cnc(-n2cnc(C)n2)c2[nH]cc(C(=O)C(=O)N3CCc4c(cccc4-c4ccccn4)C3)c12 | Drug metabolism (Liver [7]): metabolite_detected
